MC4R ag barr: human MC4R agonism via beta-arrestin. U2OS MC4R beta-arrestin complementation, luminescence; percent of melanotan II response, DMSO zero. activation, % at 8.9 µM. P32245. 360,000 tested, 0.98% active;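 active = activation above a per-plate cutoff, the mean activation of sample wells on that plate plus 3 SD, cut at about 8% in these data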
Target sequence (P32245 whole entry, looked up): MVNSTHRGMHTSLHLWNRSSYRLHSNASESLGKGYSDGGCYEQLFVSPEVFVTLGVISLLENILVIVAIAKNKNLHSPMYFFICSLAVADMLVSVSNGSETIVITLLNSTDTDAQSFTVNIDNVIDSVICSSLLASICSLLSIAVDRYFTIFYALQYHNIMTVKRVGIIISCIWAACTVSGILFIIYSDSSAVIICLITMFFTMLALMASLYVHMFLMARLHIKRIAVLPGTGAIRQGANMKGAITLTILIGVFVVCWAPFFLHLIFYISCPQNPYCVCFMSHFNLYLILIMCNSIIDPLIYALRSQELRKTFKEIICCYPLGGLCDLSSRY
Exocytosis inh: lytic granule exocytosis inhibition | TALL-104 LAMP-1 surface exposure, flow cytometry; cells stimulated with thapsigargin and PMA | 360,000 tested, 0.66% active | inhibition, % at 10 µM;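 active = inhibition above about 55%, limit read from the data; inconclusive = no clear call, values can overlap the other calls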
EBI2 block: EBI2 (human) antagonism; inhibition, % at 5 µM; EBI2 beta-arrestin recruitment, luminescence, 7a,25-OHC stimulated; 360,000 tested, 0.81% active; P32249; in the data active = inhibition above about 38%;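 note: enzyme fragment complementation signal reports receptor beta-arrestin coupling in cells; 0% = agonist plus DMSO wells and 100% = wells without agonist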
Target sequence (P32249 whole entry, looked up, the tested form may be a part): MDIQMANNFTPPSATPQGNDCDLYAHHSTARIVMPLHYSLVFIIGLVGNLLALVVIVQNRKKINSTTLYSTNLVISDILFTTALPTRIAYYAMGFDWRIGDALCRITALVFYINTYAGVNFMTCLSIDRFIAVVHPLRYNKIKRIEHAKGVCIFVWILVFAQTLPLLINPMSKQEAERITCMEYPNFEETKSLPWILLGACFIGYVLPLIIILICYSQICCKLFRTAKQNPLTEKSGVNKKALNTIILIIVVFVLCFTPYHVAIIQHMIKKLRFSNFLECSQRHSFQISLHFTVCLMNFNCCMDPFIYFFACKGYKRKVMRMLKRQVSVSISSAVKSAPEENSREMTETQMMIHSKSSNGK
MC4R antagonist: blocks human MC4R cAMP signaling; MC4R-expressing cells, MTII-stimulated cAMP, LANCE TR-FRET; inhibition, % at 6.5 µM; 360,000 tested, 0.48% active; AID 540295;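 active = inhibition above its plate's cutoff, the mean of tested wells on that plate plus 3 SD, cut at about 29% in these data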;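 note: 0% = Melanotan II alone and 100% = Melanotan II plus saturating MCL0020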
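Test system: U2OS cells stably expressing human melanocortin 4 receptor (MC4R); also added: Melanotan II challenge; compound: 6.5 µM single dose; timing: 30-min compound preincubation, 1-h Melanotan II challenge, 1-h detection, room temperature; signal: Eu-cAMP/anti-cAMP TR-FRET, emission 671 nm; repeats: one well per compound, no replicates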
Myeloid diff MLP: promotes myeloid progenitor differentiation. ER-HoxA9 myeloid progenitors, lysozyme-GFP differentiation, flow cytometry. calls only at 10 µM. 360,000 tested, 1% active. AID 624256;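 active = normalized GFP-positive differentiation at or above the plate's own cutoff, the solvent-only control mean plus 3 SD; inconclusive = no clear call, values can overlap the other calls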;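 note: cells exposed to compound for four days before flow analysis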
* = called active by the depositor; i = inactive; ? = inconclusive; nt = no result given; + = active, no number. Compounds with a hit are over-represented: about 3.7% of the library has one in this group of screens.

SMILES | MC4R ag barr | Exocytosis inh | EBI2 block | MC4R antagonist | Myeloid diff MLP
CCCn1c(=O)n(C)c(=O)c2c(SCC(=O)NCC(c3ccccc3)N(C)C)nc(CC(C)C)nc21 (stereo not drawn) | -1.3 | -0.1 | 12.6 | 6.5 | i
CC(=O)Nc1ccc(-c2ccnc3c2CC(C)(C(=O)Nc2ccc(C(C)C)cc2)O3)cc1 (stereo not drawn) | -2.3 | -2.4 | 18.4 | 16.0 | i
O=C(OC1CCOC1=O)c1ccccc1C(=O)c1ccc(Cl)c([N+](=O)[O-])c1 (stereo not drawn) | 0.4 | 0.5 | -1.4 | 23.5 | i
O=c1ccc2c(-c3ccccc3)c3ccc(O)cc3oc-2c1 | -1.2 | -7.2 | 2.8 | -4.7 | +
C=CCn1c(SCC(=O)Nc2nccs2)nnc1-c1cc2cccc(OC)c2o1 | 9.3* | 1.5 | -9.5 | 1.0 | i
COc1cccc(CN2CC(O)=C(c3nc(-c4ccc(Cl)cc4)cs3)C2=N)c1 | 1.9 | -5.6 | 5.5 | 1.8 | i
CCN(CC(=O)Nc1c(F)cccc1F)C(=O)CCN1C(=O)C2CCCCC2C1=O (stereo not drawn) | -2.3 | -7.3 | 1.4 | -8.3 | i
CCC(C(=O)OCC(=O)Nc1ccc(SC(F)F)cc1)c1ccccc1 (stereo not drawn) | -1.8 | 73.2* | 3.2 | 2.8 | i
O=C(Nc1ccc2c(c1)CCC2)c1cnn2c1NC(c1ccco1)CC2C(F)(F)F (stereo not drawn) | 16.8* | -4.8 | 3.4 | 12.3 | i
CCc1nc2c(OCc3ccccc3C(=O)OC)cccn2c1N(C)C(=O)c1cccc(OC)c1 | 1.5 | -1.6 | 13.3 | 5.0 | i
CC(=O)N1CCN(C(=O)c2cc3ccccc3o2)CC1 | 0.9 | -2.0 | 6.3 | 1.6 | i
O=c1c2ccccc2nnn1Cc1ccc2ccccc2c1 | -3.0 | -0.1 | 2.4 | 5.5 | i
CCOC(=O)c1c(-c2ccccc2)csc1NC(=O)/C(C#N)=C\c1ccc(O)c(OC)c1 | -2.1 | -4.2 | 18.6 | 25.8 | +
Oc1ccc(C[C@@H]2CNCCN2CCc2cccc3ccccc23)cc1 | 0.9 | 8.2 | -14.1 | -3.4 | +
O=C1c2ccccc2C(=O)c2c([N+](=O)[O-])ccc(O)c21 | 0.0 | 59.4* | 2.4 | -0.8 | i
COc1ccc(-c2cc3ncnc(Cl)c3s2)cc1 | 0.1 | 4.2 | 2.4 | -4.8 | ?
COc1cccc(-n2nc(C#N)c(Cl)cc2=O)c1 | -2.1 | 9.8 | 46.6* | -2.0 | nt
Oc1ccc(Br)cc1C=Nc1ccc2c3c(cccc13)CC2 | -2.5 | 26.2 | -10.6 | -4.7 | +
COc1ccc(OC)c(-c2nnc3n2N=C(c2ccc(OC)c(OCC4CC4)c2)CS3)c1 | -0.2 | -9.3 | -4.2 | -50.2 | +
C[C@H]1CCCCO[C@H](CN(C)Cc2ccc(C(=O)O)cc2)[C@@H](C)CN([C@@H](C)CO)C(=O)c2cc(NS(=O)(=O)c3cn(C)cn3)ccc2O1 | -0.3 | 1.7 | -1.8 | -1.1 | i
Cc1ncc(CN2CCN(Cc3ccccc3)C(CCO)C2)s1 (stereo not drawn) | -2.9 | -4.4 | -3.7 | 7.2 | +
CC1=C(C)CC(C(=O)Nc2ccc(C(=O)N3CCOCC3)cc2)C(C(=O)O)C1 (stereo not drawn) | -0.3 | -0.1 | 2.5 | -5.5 | i
Cc1cc2oc(C(=O)Nc3ccc(S(N)(=O)=O)cc3)c(C)c2cc1Cl | 8.4* | 0.3 | -4.7 | -2.2 | i
CCCCCCc1cc2cc(S(=O)(=O)c3ccc(F)c(Cl)c3)c(=O)oc2cc1O | 8.8* | 1.6 | -24.9 | 4.0 | i
COc1ccc(-c2csc(NC(=O)c3ccccc3F)c2C(=O)O)cc1 | -2.5 | 23.2 | -7.9 | 12.1 | i
SMILES | MC4R ag barr | Exocytosis inh | EBI2 block | MC4R antagonist | Myeloid diff MLP
N#C/C(=C/C1=C(N2CCOCC2)C(=C/c2ccccc2)/CC1)C(=O)Nc1ccccc1F | 0.0 | 0.3 | 20.6 | 8.8 | +
COc1ccc(OC)c(-n2c(SCC(=O)Nc3cccc(S(N)(=O)=O)c3)nc3ccccc3c2=O)c1 | -0.7 | -2.3 | 7.4 | 6.4 | i
CC(=O)c1c(C)[nH]c(C(=O)NCCc2c[nH]c3ccccc23)c1C | -2.4 | -4.5 | -3.9 | 9.7 | i
O=C(COC(=O)CCSc1ccc(F)cc1)NCc1ccc(F)cc1 | 3.3 | -18.8 | -11.1 | 4.0 | i
CCCN1C(=O)/C(=C/c2c(N3CCNC(=O)C3CC(=O)OCC)nc3c(C)cccn3c2=O)SC1=S (stereo not drawn) | -0.1 | 10.1 | -17.2 | 28.9* | +
C[C@@H]1CN([C@H](C)CO)C(=O)c2cc(NC(=O)Nc3ccc(C(F)(F)F)cc3)ccc2O[C@H]1CN(C)C(=O)Nc1ccc(F)cc1 | 0.2 | 2.7 | 7.4 | 3.8 | +
CC(NC(=O)/C=C/c1ccccc1)c1ccccc1 (stereo not drawn) | 1.8 | 0.0 | -2.2 | 0.7 | i
O=c1n(S(=O)(=O)c2cccc3cccnc23)c2ccccc2n1S(=O)(=O)c1cccc2cccnc12 | -1.8 | 68.1* | 3.2 | 12.9 | i
Cc1ccc([N+](=O)[O-])cc1S(=O)(=O)NCCc1c(C)[nH]c2ccccc12 | 3.8 | 2.4 | 0.4 | 13.6 | i
Cc1cccc(Cn2c(=O)n(CCCC(=O)NCc3ccco3)c(=O)c3ccccc32)c1 | -0.2 | -0.9 | 10.1 | -26.7 | i
COc1ccc(N2CCN(C(C)C(=O)Nc3nnc(C)s3)CC2)cc1 (stereo not drawn) | -1.1 | -1.5 | 6.3 | 7.2 | i
Cc1ccc2c(C)c(C(=O)N3CCC(C(N)=O)(N4CCCCC4)CC3)oc2c1C | 1.7 | -0.5 | 18.4 | -1.6 | i
COc1cc(OC)c(C2Nc3cccc4cccc(c34)N2)c(OC)c1 | -3.4 | 75.6* | 17.2 | -21.8 | ?
CCC(C(=O)NC(C)(C)C)N(Cc1ccc(OC)cc1)C(=O)c1snc(C(N)=O)c1N (stereo not drawn) | -0.1 | 10.2 | -1.9 | 2.6 | i
Cc1ccccc1CSCC1Nc2ccc(C(=O)NCCc3ccccc3)cc2NC1=O (stereo not drawn) | -0.2 | -2.2 | -4.1 | 6.6 | +
Brc1ccc(-c2nc(N/N=C/c3cccnc3)c3ccccc3n2)cc1 | 1.6 | 13.8 | 12.8 | -4.0 | +
COc1cccc2sc(NNC(=O)C3=COCCO3)nc12 | -1.6 | -1.0 | -11.7 | 5.6 | +
NNc1nc2c(-c3ccc(F)cc3)nnn2c2ccccc12 | -2.5 | -1.3 | -3.0 | -0.1 | +
O=C(NC1CCCC(C(F)(F)F)C1)c1ccc([N+](=O)[O-])o1 (stereo not drawn) | -2.5 | 15.3 | -7.9 | 20.3 | +
Cc1ccc(NC(=O)CCN2CC(C)OC(C)C2)cc1 (stereo not drawn) | 1.5 | -7.0 | -7.1 | 8.1 | i
CCc1ccc2c(c1)Sc1ccccc1CC2N1CCN(C)CC1 (stereo not drawn) | 3.2 | 57.5* | -13.6 | 3.2 | i
COc1ccc(C(=O)NNC(=O)CSc2nnc(C)n2C)cc1 | -0.6 | -5.1 | -4.4 | 21.3 | i
O=C(CN1CCCCC1)NCC(=O)Nc1ccc(F)c(F)c1F | 0.3 | 1.2 | 3.0 | -2.9 | i
COCCNC(=O)Cn1nc(-c2ccc(Cl)cc2)c2ccccc2c1=O | -1.7 | 3.6 | -8.4 | -3.5 | nt
COc1ccc(-c2cc(C(F)F)n3ncc(C(=O)N4CCN(C(=O)c5ccco5)CC4)c3n2)cc1 | -0.2 | -0.4 | 10.1 | 13.4 | +
Cn1cc([N+](=O)[O-])c(C(=O)NC2CCCCCCC2)n1 | 2.7 | -1.9 | 5.9 | -1.2 | i
